Experimental data as given in ChEMBL document CHEMBL4818990, “Insight into the binding mode of HIF-2 agonists through molecular dynamic simulations and biological validation” (Eur J Med Chem, 2021).
Calls of active or inactive are those of the source. No cut-off for these calls is given here.

Assays:
Homo sapiens = organism: Homo sapiens; test: Agonist activity at HIF-2 (unknown origin) expressed in bacterial expression system assessed as change in melting temperature at 10 uM measured by thermal shift assay; conditions: filed as agonist
Outline: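 HIF-2–ARNT protein complex (1.5M as printed) with 10 μM compound from DMSO stock, final DMSO 0.1%, in 20 mM Tris pH 8.0, 400 mM NaCl. Read on qPCR instrument with thermal-shift dye. Tm from derivative curve; ΔTm = compound Tm minus blank Tm. Four parallel replicates per compound.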

786-0 [1] = test: (§1) Agonist activity at HIF-2 in human 786-0-HRE-Luc cells assessed as increase in […] intensity measured after 24 hrs by luciferase reporter gene assay; type: cell-based; conditions: filed as agonist
Outline: (§2)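 786-O cells stably transduced with lentiviral HRE-driven firefly luciferase (single clone), grown in RPMI-1640 + 10% FBS. Seeded, allowed to attach, then given compound in DMSO (2 and 20 μM, or a concentration series) for 24 h. Luminescence read with a firefly luciferase reagent; triplicate cultures, mean ± s.d.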

786-0 [2] = test: Agonist activity at HIF-2 in human 786-0-HRE-Luc cells at 2 uM measured after 24 hrs by luciferase reporter gene assay; type: cell-based; conditions: filed as agonist; outline: as §2
786-0 [3] = test: Agonist activity at HIF-2 in human 786-0-HRE-Luc cells assessed as increase in […] intensity at 6.6 to 20 uM measured after 24 hrs by luciferase reporter gene assay; type: cell-based; conditions: dose 6.6-20 µM; outline: as §2
[4] = as §1; type: cell-based; conditions: 786-0, 24 h; outline: as §2
786-0 [5] = test: Agonist activity at HIF-2 in human 786-0-HRE-Luc cells assessed as increase in […] intensity at 2.2 uM measured after 24 hrs by luciferase reporter gene assay relative to control; type: cell-based; conditions: filed as agonist; outline: as §2
786-0 [6] = test: Cytotoxicity against human 786-0-HRE-Luc cells assessed as inhibition of cell proliferation at 1 uM measured after 24 hrs by CCK8 assay; type: cell-based; conditions: 786-0, 24 h
786-0 [7] = test: Cytotoxicity against human 786-0-HRE-Luc cells assessed as inhibition of cell proliferation at 20 uM measured after 24 hrs by CCK8 assay; type: cell-based; conditions: 786-0, 24 h
786-0 [8] = test: Agonist activity at HIF-2 in human 786-0-HRE-Luc cells assessed as increase in […] intensity at 20 uM measured after 24 hrs by luciferase reporter gene assay relative to control; type: cell-based; conditions: filed as agonist; outline: as §2

ΔTm (Homo sapiens)	Compound	Activity (786-0 [1])	further results
2.05 °C	O=S1(=O)N=C(Nc2cc(F)cc(F)c2)c2ccccc21	Dose-Dependent Effect	–
0.03 °C	O=C1N=C(Nc2cc(C(F)(F)F)cc(C(F)(F)F)c2)c2ccccc21	–	–
2 °C	O=S1(=O)N=C(Nc2ccccc2)c2ccccc21	Dose-Dependent Effect	–
0.06 °C	O=S1(=O)N=C(Oc2cc(C(F)(F)F)cc(C(F)(F)F)c2)c2ccccc21	–	–

Continued, compound first:

Compound	ΔTm (Homo sapiens)	Activity (786-0 [1])	further results
O=S1(=O)N=C(Nc2cc(Cl)cc(Cl)c2)c2ccccc21	2.08 °C	Dose-Dependent Effect	–
COc1cc(NC2=NS(=O)(=O)c3ccccc32)cc(OC)c1	1.89 °C	Dose-Dependent Effect	–
Cc1cc(C)cc(NC2=NS(=O)(=O)c3ccccc32)c1	1.93 °C	Dose-Dependent Effect	–
O=S1(=O)N=C(Nc2cc(C(F)(F)F)cc(C(F)(F)F)c2)c2ccccc21	2.23 °C	–	Activity (786-0 [2]): Active; Activity (786-0 [3]): inactive; EC50 [4]: 440 nM; fold change (FC) (786-0 [5]): 1.41; Activity (786-0 [6]): Toxic
O=S1(=O)N=C(Nc2cc(Br)cc(Br)c2)c2ccccc21	2.52 °C	Dose-Dependent Effect	Activity (786-0 [7]): Non-Toxic; EC50 [4]: 1680 nM; fold change (FC) (786-0 [8]): 1.63
CN(C1=NS(=O)(=O)c2ccccc21)c1cc(C(F)(F)F)cc(C(F)(F)F)c1	0.27 °C	–	–
